Tests used:
[1] = Clinical hepatic impairment study: total plasma PK of alectinib and M4; format: in vivo, human; conditions: single 300-mg dose of alectinib
Unbound fraction = format: in vivo, human; conditions: for fraction unbound: human, plasma, oral, 300 mg, median value of individual mean fu%, plasma 6 and 12 hours postdose; for GMR of unbound AUC0‐∞ / GMR of unbound Cmax: single 300-mg dose of alectinib
How it was run: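 Single oral 300 mg dose given 30 min after the start of a standard ~514 kcal meal, after a ≥10 h fast. Plasma taken 6 and 12 h postdose was dialyzed in triplicate, and plasma and buffer were analysed by LC-MS/MS. Samples were spiked if levels were too low. fu% = unbound/total ×100, geometric mean of triplicates (outlier dropped if CV >45.0%). GMRs from ANOVA of log Cmax and AUC0‐∞, with matched controls as a random effect.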

[2] = Safety evaluations in the clinical study; format: in vivo, human
How it was run: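 Open-label, multicenter, parallel-group study in healthy subjects and subjects with moderate (Child-Pugh B) or severe (Child-Pugh C) hepatic impairment. Subjects fasted at least 10 h, then took one oral 300-mg capsule dose of test compound with water 30 min after starting a standard meal. No food for 4 h. Adverse events, vital signs, clinical laboratory tests and ECGs were recorded, with follow-up 7–10 days after dosing.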

CYP3A = conditions: cited from earlier work
plasma proteins = conditions: cited from earlier work
[3] = moderate hepatic impairment/matched healthy subjects
[4] = severe hepatic impairment/matched healthy subjects

GMR of total AUC0‐∞ [1, 3]: 160%
GMR of total Cmax [1, 3]: 128%
GMR of total AUC0‐∞ [1, 4]: 220%
GMR of total Cmax [1, 4]: 100%
fraction unbound (Unbound fraction; healthy subjects matched for moderate): 0.00206
fraction unbound (Unbound fraction; healthy subjects matched for severe): 0.0014
fraction unbound (Unbound fraction; moderate hepatic impairment): 0.00229
fraction unbound (Unbound fraction; severe hepatic impairment): 0.00179
GMR of unbound AUC0‐∞ (Unbound fraction; [3]): 186%
GMR of unbound Cmax (Unbound fraction; [3]): 148%
GMR of unbound AUC0‐∞ (Unbound fraction; [4]): 285%
GMR of unbound Cmax (Unbound fraction; [4]): 130%
Compound: CCc1cc2c(cc1N1CCC(N3CCOCC3)CC1)C(C)(C)c1[nH]c3cc(C#N)ccc3c1C2=O [Alectinib]
changes in vital signs, laboratory values, or electrocardiogram measurements ([2]; single oral 300 mg, during the study): No clinically significant changes
tolerability ([2]; single oral dose of 300 mg, healthy subjects and subjects with moderate or severe hepatic impairment): well tolerated
increase in exposure on coadministration of a potent CYP3A inhibitor (CYP3A): 75%
protein binding in vitro (plasma proteins): ≥ 99%
